Calls of active or inactive are those of the source. The calls are words filed in the database; no cut-off is given here.
What was measured:
[1] = test system: HUVEC (Homo sapiens); test: Cytotoxicity against HUVEC cells up to 10 uM
[2] = molecular target: Bcl-xL/BAK (Homo sapiens, UniProt Q07817); test: Inhibition of His-tagged Bcl-xL (unknown origin)/5-carboxyfluorescein-labeled Bak (unknown origin) protein protein interaction after 1 hr by fluorescence polarization assay
How it was run: (§1)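 Competition FP assay displacing a fluorescent-tagged BH3-domain probe (Bak peptide for Bcl-xL, Bid peptide for Mcl-1). Run in triplicate, with reference BH3-mimetic positive controls.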

[3] = molecular target: Induced myeloid leukemia cell differentiation protein Mcl-1/BH3-interacting domain death agonist (Homo sapiens, UniProt Q07820); test: Inhibition of His-tagged MCL1 (unknown origin)/5-carboxyfluorescein-labeled Bid (unknown origin) protein protein interaction after 1 hr by fluorescence polarization assay
How it was run: as §1

[4] = test system: KB; test: Cytotoxicity against human KB cells up to 10 uM; format: functional, cell-based

Induced myeloid leukemia cell differentiation protein Mcl-1/BH3-interacting domain death agonist, sequence (Q07820 whole entry, the tested form may be a part): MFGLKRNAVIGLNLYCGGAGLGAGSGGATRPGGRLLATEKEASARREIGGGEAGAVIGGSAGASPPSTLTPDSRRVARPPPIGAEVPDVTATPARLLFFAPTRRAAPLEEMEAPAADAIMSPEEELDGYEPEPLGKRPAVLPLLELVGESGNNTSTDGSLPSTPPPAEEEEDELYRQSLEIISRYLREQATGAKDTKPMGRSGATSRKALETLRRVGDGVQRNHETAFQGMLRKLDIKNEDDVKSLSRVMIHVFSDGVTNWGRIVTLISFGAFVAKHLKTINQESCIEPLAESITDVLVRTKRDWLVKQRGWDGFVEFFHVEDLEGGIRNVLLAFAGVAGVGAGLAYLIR
Induced myeloid leukemia cell differentiation protein Mcl-1/BH3-interacting domain death agonist, sequence (P55957 whole entry, further chain, the tested form may be a part): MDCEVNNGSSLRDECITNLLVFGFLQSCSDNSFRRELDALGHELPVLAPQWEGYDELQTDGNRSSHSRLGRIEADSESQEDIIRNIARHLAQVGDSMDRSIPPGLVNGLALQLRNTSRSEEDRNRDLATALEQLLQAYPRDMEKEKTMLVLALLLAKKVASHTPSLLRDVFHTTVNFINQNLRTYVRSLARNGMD
Bcl-xL/BAK, sequence (Q07817 whole entry): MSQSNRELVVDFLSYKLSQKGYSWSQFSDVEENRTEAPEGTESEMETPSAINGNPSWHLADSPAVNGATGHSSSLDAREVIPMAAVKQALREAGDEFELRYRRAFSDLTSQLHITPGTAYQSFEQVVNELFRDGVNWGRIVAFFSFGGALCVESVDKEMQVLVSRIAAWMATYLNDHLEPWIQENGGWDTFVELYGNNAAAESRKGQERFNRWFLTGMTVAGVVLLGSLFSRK
Bcl-xL/BAK, sequence (Q16611 whole entry, further chain): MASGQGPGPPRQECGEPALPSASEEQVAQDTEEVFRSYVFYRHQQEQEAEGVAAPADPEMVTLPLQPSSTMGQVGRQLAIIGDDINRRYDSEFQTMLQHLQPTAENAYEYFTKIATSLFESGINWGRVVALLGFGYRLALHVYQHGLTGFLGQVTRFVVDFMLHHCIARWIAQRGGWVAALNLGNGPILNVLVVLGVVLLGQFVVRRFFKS

Ki [2] [µM] | SMILES | Activity [1] | Ki [3] [µM] | Activity [4]
> 23 | COC1=C(O)C(=O)/C(=C(\O)[C@H]2CC=C(CCC=C(C)C)C[C@@H]2c2ccccc2)C(=O)C1=O | inactive | 7.4 | inactive
> 23 | COC1=C(OC)C(=O)C2=C(O[C@@H](c3ccccc3)CC2=O)C1=O | inactive | > 33 | inactive
4.8 | COC1=C(O)C(=O)/C(=C(\O)[C@@H]2CC=C(CCC=C(C)C)C[C@H]2c2ccccc2)C(=O)C1=O | inactive | 2.4 | inactive
2.6 | CC(C)=CCC[C@H](C)[C@@H]1C=C[C@]2(C(=O)O)[C@@H](CC(C)=C[C@H]2/C=C(\C)C2CCC(C(=O)O)CC2)C1 (some centres not stated) | – | – | –
> 23 | COc1c(O)c2c(c(O)c1OC)C(=O)C[C@H](c1ccccc1)O2 | inactive | > 33 | inactive
17.5 | COC1=C(O)C(=O)/C(=C(\O)C2CC=C(CCC=C(C)C)CC2c2ccccc2)C(=O)C1=O (racemic) | inactive | 3.1 | inactive
> 23 | CC(C)=CCCC1=CCC(C(=O)O)C(c2ccccc2)C1 (racemic) | inactive | > 33 | inactive
> 23 | CC(=O)C1CC=C(CCC=C(C)C)CC1c1ccccc1 (racemic) | inactive | > 33 | inactive
> 23 | CC(=O)C1CC(CCC=C(C)C)=CCC1c1ccccc1 (racemic) | inactive | > 33 | inactive
> 23 | COc1cc(/C=C/c2ccccc2)oc(=O)c1 [DESMETHOXYYANGONIN] | inactive | > 33 | inactive

Source: ChEMBL document CHEMBL4130571, “(+)- and (-)-Ecarlottones, Uncommon Chalconoids from Fissistigma latifolium with Pro-Apoptotic Activity” (J Nat Prod, 2017)
